Experiment [1] in a line: Cytotoxicity against human OVCAR5 cells assessed as cell growth inhibition after 72 hrs by MTS assay. It is filed as functional. Conditions: OVCAR-5, 72 h. In a few lines: (§1)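 Cells grown in RPMI1640 with 10% FBS and 2 mM glutamine at 37°C, 5% CO2; plated at 15 000 cells/mL, treated with compounds 72 h after plating, and survival read by MTS after a further 72 h; dose-response curves plotted.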
Background: Tetrazolium dyes change colour on reduction, which living cells bring about.

The test system of experiment [2] is HeLa. The experiment is described as follows: Induction of mitochondrial membrane depolarization in human HeLa cells at 25 uM after 28 hrs by JC-1 staining-based flow cytometric analysis (reference value: 4%). It is filed as functional. The method in brief:
(§2)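 HeLa cells (2.0 x 10^5) seeded, compound added after 24 h, then incubated 28 h. Cells loaded with JC-1 working solution for 30 min at 37°C, washed twice and read in assay buffer by flow cytometry. Loss of red aggregate fluorescence scored as depolarized (JC-1 monomer) cells.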

For experiment [3], the system named is HeLa. Nature of the experiment: Cytotoxicity against human HeLa cells assessed as cell growth inhibition after 72 hrs by trypan blue assay. It counts as functional. In a few lines: (§3)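 HeLa (F-12 HAM) and MCF-7 (DMEM) kept in medium with 10% heat-inactivated FCS plus antibiotics; 4-5×10^4 cells/well seeded, compounds added after 24 h at various concentrations, then 72 h more. Viable cells counted by trypan blue; GI50 is the concentration giving 50% fewer cells than control. Mean ± SD from at least three independent experiments.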

The test system of experiment [4] is MCF7. The experiment is described as follows: Cytotoxicity against human MCF7 cells assessed as cell growth inhibition after 72 hrs by trypan blue assay. It counts as functional. The settings on record: MCF7, 72 h. The method in brief: as §3
In experiment [5] the test system is A2780. Nature of the experiment: Cytotoxicity against human A2780 cells assessed as cell growth inhibition after 72 hrs by MTS assay. It counts as functional. The settings on record: A2780, 72 h. The method in brief: as §1
For experiment [6], the target named is DNA topoisomerase 2-alpha (Homo sapiens) (UniProt P11388). The experiment is described as follows: Inhibition of human recombinant topoisomerase 2 alpha-mediated relaxation of supercoiled pBR322 plasmid DNA at 10 to 50 uM after 60 mins by electrophoretic analysis. The method in brief:
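Relaxation assay: 0.25 µg supercoiled pBR322 incubated with 1U human recombinant topoisomerase IIα and compound for 60 min at 37°C; m-AMSA reference at 10 µM. Stopped with SDS stop buffer plus 50 µg/mL proteinase K for 30 min at 37°C, run on 1% agarose, then stained with 1 µg/mL ethidium bromide in TAE.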

In experiment [7] the test system is HeLa. Nature of the experiment: Induction of apoptosis in human HeLa cells assessed as late apoptotic cells at 50 uM after 28 hrs by annexin V/FITC/propidium iodide staining-based flow cytometry (reference value: 1.2%). It is filed as functional. (A flow cytometer gives signals particle by particle.)
Experiment [8] has as its system HeLa. Nature of the experiment: Induction of apoptosis in human HeLa cells assessed as early apoptotic cells at 50 uM after 28 hrs by annexin V/FITC/propidium iodide staining-based flow cytometry (reference value: 2.6%). It is filed as functional.
Experiment [9] relates to HeLa. Nature of the experiment: Induction of apoptosis in human HeLa cells assessed as viable cells at 50 uM after 28 hrs by annexin V/FITC/propidium iodide staining-based flow cytometry (reference value: 95.3%). It counts as functional. The settings on record: read-out: Activity.
The test system of experiment [10] is HeLa. The experiment is described as follows: Induction of apoptosis in human HeLa cells assessed as dead cells at 50 uM after 28 hrs by annexin V/FITC/propidium iodide staining-based flow cytometry (reference value: 1%). It counts as functional. The method in brief:
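HeLa cells (2.0 x 10^5 per plate) seeded, grown 24 h in F-12 [HAM] with 10% heat-inactivated fetal calf serum, then exposed to test agent in complete medium for 28 h at 37 °C, 5% CO2. Cells were resuspended at 10^6 cells/mL in binding buffer and stained with annexin V-FITC plus propidium iodide for 15 min in the dark at room temperature. Read by flow cytometry.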

For experiment [11], the system named is HeLa. The experiment is described as follows: Induction of mitochondrial membrane depolarization in human HeLa cells after 28 hrs by JC-1 staining-based flow cytometric analysis. It counts as functional, cell-based. The method in brief:
as §2

Experiment [12] deals with T1, DNA topoisomerase 1 (Homo sapiens) (UniProt P11387).
T1 sequence (whole entry): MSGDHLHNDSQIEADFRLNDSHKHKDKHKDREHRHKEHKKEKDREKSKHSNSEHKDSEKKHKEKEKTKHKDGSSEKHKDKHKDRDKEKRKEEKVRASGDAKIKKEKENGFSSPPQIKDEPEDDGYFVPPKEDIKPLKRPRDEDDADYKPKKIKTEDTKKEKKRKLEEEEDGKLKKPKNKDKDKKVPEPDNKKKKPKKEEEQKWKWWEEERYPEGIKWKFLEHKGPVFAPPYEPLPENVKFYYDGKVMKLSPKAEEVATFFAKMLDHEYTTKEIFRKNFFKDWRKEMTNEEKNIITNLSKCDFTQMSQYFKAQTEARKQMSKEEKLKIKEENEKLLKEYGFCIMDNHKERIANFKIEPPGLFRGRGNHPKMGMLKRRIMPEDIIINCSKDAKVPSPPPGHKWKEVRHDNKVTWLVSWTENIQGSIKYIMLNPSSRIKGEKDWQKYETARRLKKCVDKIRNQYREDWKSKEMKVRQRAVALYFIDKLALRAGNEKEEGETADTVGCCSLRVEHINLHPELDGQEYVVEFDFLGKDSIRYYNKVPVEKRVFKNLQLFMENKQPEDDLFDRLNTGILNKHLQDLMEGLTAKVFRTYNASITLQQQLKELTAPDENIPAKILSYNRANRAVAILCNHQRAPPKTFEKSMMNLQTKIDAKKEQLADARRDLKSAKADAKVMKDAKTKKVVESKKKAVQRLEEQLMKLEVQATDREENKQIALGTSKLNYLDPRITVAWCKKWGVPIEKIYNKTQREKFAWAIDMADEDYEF
Nature of the experiment: Inhibition of human recombinant topoisomerase 1-mediated relaxation of supercoiled pBR322 plasmid DNA at 100 uM after 60 mins by electrophoretic analysis. The method in brief:
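Relaxation assay: 0.25 µg supercoiled pBR322 incubated with 2U human recombinant topoisomerase I and compound for 60 min at 37°C. Stopped with SDS stop buffer plus 50 µg/mL proteinase K for 30 min at 37°C, run on 1% agarose at room temperature, then stained with 1 µg/mL ethidium bromide in TAE.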

In experiment [13] the target is DNA topoisomerase 2-alpha (Homo sapiens) (UniProt P11388). The experiment is described as follows: Poisoning activity at human recombinant topoisomerase 2 alpha using supercoiled pBR322 plasmid DNA as substrate assessed as stabilization of covalent DNA-enzyme complex at 50 uM after 60 mins by electrophoretic analysis. In a few lines: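 Cleavage assay: 0.25 µg supercoiled pBR322 with 10 U human recombinant topoisomerase IIα and compound, 60 min at 37°C. Stopped with SDS buffer and 50 µg/mL proteinase K for 30 min at 37°C, then resolved on 1% agarose containing 0.5 µg/mL ethidium bromide in TBE, with UV imaging.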
DNA topoisomerase 2-alpha (Homo sapiens), sequence (P11388 whole entry): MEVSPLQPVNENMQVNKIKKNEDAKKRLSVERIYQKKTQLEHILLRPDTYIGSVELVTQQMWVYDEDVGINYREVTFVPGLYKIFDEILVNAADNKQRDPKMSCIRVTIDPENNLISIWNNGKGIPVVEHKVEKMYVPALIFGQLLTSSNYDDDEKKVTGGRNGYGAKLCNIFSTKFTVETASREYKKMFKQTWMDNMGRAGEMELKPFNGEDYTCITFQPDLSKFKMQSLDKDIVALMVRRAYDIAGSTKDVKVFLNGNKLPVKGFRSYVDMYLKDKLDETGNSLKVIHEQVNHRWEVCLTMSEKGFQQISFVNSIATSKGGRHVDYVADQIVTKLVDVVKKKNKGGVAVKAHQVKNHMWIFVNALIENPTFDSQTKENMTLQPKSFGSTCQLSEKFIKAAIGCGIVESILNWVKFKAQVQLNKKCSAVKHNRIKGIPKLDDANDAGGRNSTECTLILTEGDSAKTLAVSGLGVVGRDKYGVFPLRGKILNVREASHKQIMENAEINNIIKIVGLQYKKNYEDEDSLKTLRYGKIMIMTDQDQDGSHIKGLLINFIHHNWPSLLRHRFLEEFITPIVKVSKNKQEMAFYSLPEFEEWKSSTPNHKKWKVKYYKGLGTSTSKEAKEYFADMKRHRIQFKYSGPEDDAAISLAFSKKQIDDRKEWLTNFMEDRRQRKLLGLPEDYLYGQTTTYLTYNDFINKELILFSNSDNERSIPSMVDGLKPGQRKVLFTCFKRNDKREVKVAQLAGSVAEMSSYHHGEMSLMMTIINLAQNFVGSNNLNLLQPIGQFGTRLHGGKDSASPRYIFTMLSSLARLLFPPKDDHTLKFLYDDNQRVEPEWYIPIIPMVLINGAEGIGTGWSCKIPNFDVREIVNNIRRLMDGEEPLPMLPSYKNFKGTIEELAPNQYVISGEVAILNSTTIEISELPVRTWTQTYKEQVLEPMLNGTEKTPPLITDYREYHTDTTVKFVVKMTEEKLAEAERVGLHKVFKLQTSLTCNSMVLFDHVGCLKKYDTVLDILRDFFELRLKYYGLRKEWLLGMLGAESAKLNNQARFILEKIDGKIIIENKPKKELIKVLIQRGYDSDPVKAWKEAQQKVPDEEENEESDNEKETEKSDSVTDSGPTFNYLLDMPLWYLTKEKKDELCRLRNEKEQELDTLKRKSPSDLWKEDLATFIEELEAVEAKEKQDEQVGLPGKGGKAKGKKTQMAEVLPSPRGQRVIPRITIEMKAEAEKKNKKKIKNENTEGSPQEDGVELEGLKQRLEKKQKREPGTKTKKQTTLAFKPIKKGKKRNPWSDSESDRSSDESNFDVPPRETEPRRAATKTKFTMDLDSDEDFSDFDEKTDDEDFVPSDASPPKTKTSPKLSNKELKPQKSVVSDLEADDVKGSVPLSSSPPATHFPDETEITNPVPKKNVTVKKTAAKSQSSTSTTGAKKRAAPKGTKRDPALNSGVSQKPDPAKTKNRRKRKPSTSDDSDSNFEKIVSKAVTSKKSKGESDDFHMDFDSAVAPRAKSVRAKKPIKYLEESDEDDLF

In experiment [14] the test system is HeLa. The experiment is described as follows: Induction of mitochondrial membrane depolarization in human HeLa cells at 10 uM after 28 hrs by JC-1 staining-based flow cytometric analysis (reference value: 4%). It is filed as functional. In a few lines: as §2
Experiment [15] deals with HeLa. Nature of the experiment: Induction of mitochondrial membrane depolarization in human HeLa cells at 15 uM after 28 hrs by JC-1 staining-based flow cytometric analysis (reference value: 4%). It counts as functional. The method in brief: as §2

Active and inactive are the calls of the source. The calls are words filed in the database; no cut-off is given here.

Broadly, the GI50 is the concentration that inhibits growth by half.

For the molecule `CC/C(=C(/c1ccc(NC(=O)C(C)C)cc1)c1ccc(OC)cc1)c1ccc(Cl)cc1Cl`, the GI50 in experiment [1] was greater than 50 µM; in experiment [3], 2.2 µM; in experiment [4], 6.6 µM; in experiment [5], 3.8 µM. Besides, the Activity in [2] is 80.3%; in experiment [7], 21.8%; in experiment [8], 44.4%; in [10] it was 2.1%; in experiment [11], “Dose-dependent effect”; in [14], 51.8%. Besides, in experiment [15], the Activity was determined as 75.7%. Also, in [6], the inhibition entry was “Active”. Also, in experiment [9], the viability at 50 µM is 31.7%. Besides, the inhibition result in experiment [12] was “inactive”. The result in experiment [13] was Active.

(Values after ChEMBL document CHEMBL3822447, “4-(1,2-diarylbut-1-en-1-yl)isobutyranilide derivatives as inhibitors of topoisomerase II” (2016).)
